In ChEMBL document CHEMBL1125911, “Synthesis and biological activity of new HMG-CoA reductase inhibitors. 3. Lactones of 6-phenoxy-3,5-dihydroxyhexanoic acids” (J Med Chem, 1991):
Each block holds one compound with its values, some of them ahead of it.

What was measured:
Rattus norvegicus [1] = species on record: Rattus norvegicus; assay: Potency relative to mevinolin was determined with respect to IC50. […]; assay type: functional
Rattus norvegicus [2] = assay: In vivo inhibition of hepatic cholesterol de novo synthesis in rat after oral administration of 5 mg/kg dose; assay type: functional
Oryctolagus cuniculus [3] = assay: Tested in vivo for hypocholesterolemic activity by measuring its ability to decrease serum total cholesterol, after oral administration of 50 mg/kg body wt. per day in normolipidemic NZW rabbits; assay type: functional
Outline: (§1)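 NZW rabbits (n = 5 or 6) dosed orally daily for 10 days. Serum total cholesterol reported as % change versus control. For 20 mg/kg, that dose was given on days 11-20 after 10 mg/kg, with the value read on day 20. Error given as SEM.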

Rattus norvegicus [4] = species on record: Rattus norvegicus; assay: Compound was tested for inhibition of microsomal lipid peroxidation and the potency relative to terbufucine was determined; assay type: functional
Outline: (§2)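 Rat liver microsomes in 50 mM Tris-HCl pH 7.4 with 100 mM KCl and 6.0 mM MgCl2, final protein 0.4 mg/mL. Peroxidation was started with ADP (2 mM)/FeCl3 (10 μM) plus an NADPH-regenerating system. Incubation 30 min at 37 °C with shaking. Thiobarbituric acid reactive substances were read at 535 nm.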

[5] = biological target: T1, 3-hydroxy-3-methylglutaryl-coenzyme A reductase (Homo sapiens) (UniProt P04035); assay: (§3) Inhibition of HMG-CoA reductase compared to mevinolin.; assay type: functional
T1 sequence (whole entry): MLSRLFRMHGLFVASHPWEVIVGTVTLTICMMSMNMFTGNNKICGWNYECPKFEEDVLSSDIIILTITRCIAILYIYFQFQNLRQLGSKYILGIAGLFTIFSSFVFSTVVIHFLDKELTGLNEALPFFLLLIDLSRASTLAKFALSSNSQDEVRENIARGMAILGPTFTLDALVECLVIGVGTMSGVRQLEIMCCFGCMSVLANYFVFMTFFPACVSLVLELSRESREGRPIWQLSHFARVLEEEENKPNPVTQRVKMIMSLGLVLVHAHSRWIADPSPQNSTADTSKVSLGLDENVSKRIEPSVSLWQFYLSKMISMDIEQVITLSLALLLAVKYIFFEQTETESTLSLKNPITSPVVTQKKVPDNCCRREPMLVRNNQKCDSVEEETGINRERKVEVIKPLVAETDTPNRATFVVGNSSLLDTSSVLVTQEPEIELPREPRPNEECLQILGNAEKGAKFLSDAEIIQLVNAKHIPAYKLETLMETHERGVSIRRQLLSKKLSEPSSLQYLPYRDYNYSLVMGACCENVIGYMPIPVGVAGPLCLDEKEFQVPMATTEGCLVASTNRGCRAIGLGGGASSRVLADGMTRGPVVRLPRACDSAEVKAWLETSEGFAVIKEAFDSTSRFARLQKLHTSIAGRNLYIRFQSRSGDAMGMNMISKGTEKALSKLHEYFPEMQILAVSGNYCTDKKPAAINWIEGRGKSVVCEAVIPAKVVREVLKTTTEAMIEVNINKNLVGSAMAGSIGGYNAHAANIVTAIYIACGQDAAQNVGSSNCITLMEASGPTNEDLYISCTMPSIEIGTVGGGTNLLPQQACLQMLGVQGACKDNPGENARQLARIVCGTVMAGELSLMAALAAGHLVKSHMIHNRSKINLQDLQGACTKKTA
Outline: (§4)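 Solubilized, partially purified rat liver HMG-CoA reductase. IC50 from four or five inhibitor concentrations. Relative potency compared IC50 with mevinolin (set to 100), corrected for molecular weight.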

Sus scrofa [6] = species on record: Sus scrofa; assay: In vitro inhibition of Cu2+ catalyzed LDL oxidation at 10e-5 M conc.; assay type: functional
Outline: (§5)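 Porcine plasma LDL isolated by sequential ultracentrifugation (density 1.019-1.063 g/mL), dialysed against PBS pH 7.4, then diluted to 0.1 mg/mL protein. Preincubated 1 h at 37 °C under N2 with compound in ethanol. Oxidised with 5 μM Cu2+ for 2 h at 37 °C in air. Fluorescence read at ex 365/em 430 nm.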

Sus scrofa [7] = species on record: Sus scrofa; assay: Compound was tested for inhibition of Cu2+ catalyzed LDL oxidation and the potency relative to terbufucine was determined; assay type: functional; outline: as §5
Oryctolagus cuniculus [8] = assay: Tested in vivo for hypocholesterolemic activity by measuring its ability to decrease serum total cholesterol, after oral administration of 5 mg/kg body wt. per day in normolipidemic NZW rabbits; assay type: functional; outline: as §1
Sus scrofa [9] = species on record: Sus scrofa; assay: In vitro inhibition of Cu2+ catalyzed LDL oxidation; assay type: functional; outline: as §5
Rattus norvegicus [10] = species on record: Rattus norvegicus; assay: In vitro inhibition of microsomal lipid peroxidation at 10e-5 M conc.; assay type: functional; outline: as §2
[11] = biological target: T2, 3-hydroxy-3-methylglutaryl-coenzyme A reductase (Rattus norvegicus, UniProt P51639); assay: In vitro inhibition of HMG-CoA reductase in solubilized rat liver.
T2 sequence (P51639 whole entry): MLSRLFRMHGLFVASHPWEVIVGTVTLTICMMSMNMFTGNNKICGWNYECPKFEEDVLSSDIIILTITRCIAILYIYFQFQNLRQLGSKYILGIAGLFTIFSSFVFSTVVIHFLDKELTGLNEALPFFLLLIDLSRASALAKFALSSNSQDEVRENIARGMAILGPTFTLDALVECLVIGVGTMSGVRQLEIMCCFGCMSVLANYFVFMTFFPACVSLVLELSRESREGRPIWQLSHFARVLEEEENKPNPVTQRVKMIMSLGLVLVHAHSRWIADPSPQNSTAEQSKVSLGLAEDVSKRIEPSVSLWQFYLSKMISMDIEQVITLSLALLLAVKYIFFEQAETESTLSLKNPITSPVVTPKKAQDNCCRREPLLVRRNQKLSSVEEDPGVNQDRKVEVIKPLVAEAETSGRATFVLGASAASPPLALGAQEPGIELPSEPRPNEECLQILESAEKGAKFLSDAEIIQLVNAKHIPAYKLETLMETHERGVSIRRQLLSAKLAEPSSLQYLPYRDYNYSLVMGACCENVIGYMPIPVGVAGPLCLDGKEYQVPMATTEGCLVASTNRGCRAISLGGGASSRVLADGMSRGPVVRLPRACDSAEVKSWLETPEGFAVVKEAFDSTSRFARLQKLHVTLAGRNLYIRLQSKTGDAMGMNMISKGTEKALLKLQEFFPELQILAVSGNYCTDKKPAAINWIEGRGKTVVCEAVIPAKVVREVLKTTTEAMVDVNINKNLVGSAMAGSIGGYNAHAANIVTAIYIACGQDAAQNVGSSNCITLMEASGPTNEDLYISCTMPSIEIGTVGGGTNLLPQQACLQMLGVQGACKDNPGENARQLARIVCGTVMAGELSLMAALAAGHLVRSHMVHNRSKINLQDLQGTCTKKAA

[12] = biological target: T3, 3-hydroxy-3-methylglutaryl-coenzyme A reductase (Homo sapiens, UniProt P04035); assay: Inhibition of the incorporation of sodium [14C]acetate into cholesterol in HEP G2 cells.; assay type: functional, cell-based, HepG2
T3 sequence (P04035 whole entry): T1 sequence (whole entry)

[13] = biological target: T4, 3-hydroxy-3-methylglutaryl-coenzyme A reductase (Rattus norvegicus) (UniProt P51639); assay: as §3; outline: as §4
T4 sequence (whole entry): T2 sequence (P51639 whole entry)

Canis familiaris = assay: Tested in vivo for hypocholesterolemic activity by measuring its ability to decrease serum LDL-cholesterol, after oral administration of 25 mg/kg per day for 14 days in male Beagle dogs.; assay type: functional, Canis lupus familiaris
Outline: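 Male beagle dogs (n = 4) given neat compound in gelatine capsules daily at 3:00 p.m.; controls received empty capsules. After an overnight fast, venous blood was drawn at 8:00 a.m. Serum lipoproteins were separated by ultracentrifugation (densities 1.006/1.063/1.21). LDL-cholesterol reported as % change versus control.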

Oryctolagus cuniculus [14] = assay: Tested in vivo for hypocholesterolemic activity by measuring its ability to decrease serum total cholesterol, after oral administration of 10 mg/kg body wt. per day in normolipidemic NZW rabbits; assay type: functional; outline: as §1
Rattus norvegicus [15] = assay: Compound was tested for effect on serum LDL after oral administration of 100 mg/kg in male rats; assay type: functional
Outline: (§6)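 Male HOE:WISKf (SPF 71) rats, initial body weight over 180 g, n = 10 per group, dosed once daily in the morning by gavage in polyethylene glycol 400 for 7 days; controls received vehicle. Fasted after last dose, bled retroorbitally 24 h later under mild ether. Liver and body weight recorded. Pooled group serum was ultracentrifuged into VLDL (<1.006), LDL (1.006-1.04) and HDL (1.04-1.21). Values are % change versus control.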

Rattus norvegicus [16] = assay: Compound was tested for effect on body weight after oral administration of 100 mg/kg in male rats.; assay type: functional; outline: as §6
Rattus norvegicus [17] = assay: Compound was tested for effect on serum LDL after oral administration of 30 mg/kg in male rats; assay type: functional; outline: as §6
Rattus norvegicus [18] = species on record: Rattus norvegicus; assay: In vitro inhibition of microsomal lipid peroxidation; assay type: functional; outline: as §2
Rattus norvegicus [19] = assay: Compound was tested for effect on body weight after oral administration of 30 mg/kg in male rats.; assay type: functional; outline: as §6
Rattus norvegicus [20] = assay: Compound was tested for effect on serum VLDL after oral administration of 30 mg/kg in male rats; assay type: functional; outline: as §6
Rattus norvegicus [21] = assay: Compound was tested for effect on serum HDL after oral administration of 30 mg/kg in male rats; assay type: functional; outline: as §6
Rattus norvegicus [22] = assay: Compound was tested for effect on serum VLDL after oral administration of 100 mg/kg in male rats; assay type: functional; outline: as §6
Rattus norvegicus [23] = assay: Compound was tested for effect on liver weight after oral administration of 30 mg/kg in male rats.; assay type: functional; outline: as §6
Rattus norvegicus [24] = assay: Compound was tested for effect on serum HDL after oral administration of 100 mg/kg in male rats; assay type: functional; outline: as §6
Rattus norvegicus [25] = assay: Compound was tested for effect on liver weight after oral administration of 100 mg/kg in male rats.; assay type: functional; outline: as §6

Structure (SMILES): Cc1cc(Cl)cc(CCCOc2ccc(Cl)cc2)c1OCC1C[C@@H](O)CC(=O)O1 (stereo partly specified)
Relative potency (Rattus norvegicus [1]): 87 | Cholesterol (Rattus norvegicus [2]): 25.2% | Change (Oryctolagus cuniculus [3]): -2%

Structure (SMILES): O=C1C[C@H](O)CC(COc2c(Cl)cc(Cl)cc2C(c2ccc(F)cc2)c2ccc(F)cc2)O1 (stereo partly specified)
Relative potency (Rattus norvegicus [1]): 40 | Cholesterol (Rattus norvegicus [2]): 65.6%

Relative potency [5]: 10000 | IC50 (Sus scrofa [9]): > 10000 nM | IC50 [11]: 6 nM | IC50 [12]: 0.5 nM
Structure (SMILES): CC(C)c1cc(Sc2ccc(F)cc2)cc(-c2ccc(F)cc2)c1OCC(O)C[C@@H](O)CC(=O)[O-].[Na+] (stereo partly specified)
Relative potency (Rattus norvegicus [4]): < 0.1 | inhibition at 10 µM (Sus scrofa [6]): 41% | Relative potency (Sus scrofa [7]): 0.1 | Change (Oryctolagus cuniculus [8]): -46% | inhibition (Rattus norvegicus [10]): < 10%

Structure (SMILES): O=C1C[C@H](O)CC(COc2c(Cl)cc(Cl)cc2CC2CCCCC2)O1 (stereo partly specified)
Relative potency (Rattus norvegicus [1]): 74 | Cholesterol (Rattus norvegicus [2]): 36.4% | Change (Oryctolagus cuniculus [3]): -11%

Relative potency [13]: 43 | Relative potency [5]: 90 | IC50 [11]: 17 nM | IC50 [12]: 55 nM
Structure (SMILES): CC(C)c1cc(-c2ccc(F)cc2)cc(-c2ccc(F)cc2)c1OCC(O)C[C@@H](O)CC(=O)[O-].[Na+] (stereo partly specified)
Change (Canis familiaris): 3%

Structure (SMILES): CC(C)c1cc(C(C)(C)C)cc(-c2ccc(F)cc2)c1OCC1C[C@@H](O)CC(=O)O1 (stereo partly specified)
Relative potency (Rattus norvegicus [1]): 6 | Cholesterol (Rattus norvegicus [2]): 95.7% | Change (Oryctolagus cuniculus [14]): -15%

Relative potency [5]: 250 | IC50 [12]: 1.8 nM
Structure (SMILES): CC(C)c1cc(-c2ccc(F)cc2)c(OCC2C[C@@H](O)CC(=O)O2)c(C(C)C)c1 (stereo partly specified)
Relative potency (Rattus norvegicus [1]): 103 | Cholesterol (Rattus norvegicus [2]): 11.4% | Change (Oryctolagus cuniculus [14]): -30%

Relative potency [13]: 15 | Relative potency [5]: < 3 | IC50 (Rattus norvegicus [18]): 2700 nM | IC50 [11]: 30 nM | IC50 [12]: > 1700 nM
Structure (SMILES): CC(C)c1cc(SC(C)(C)Sc2cc(-c3ccc(F)cc3)c(OCC(O)C[C@@H](O)CC(=O)[O-])c(C(C)C)c2)cc(-c2ccc(F)cc2)c1[O-].[Na+].[Na+] (stereo partly specified)
Relative potency (Rattus norvegicus [4]): 4 | Change (Rattus norvegicus [15]): -16% | Change (Rattus norvegicus [16]): 5% | Change (Rattus norvegicus [17]): -26% | Change (Rattus norvegicus [19]): 5% | Change (Rattus norvegicus [20]): 12% | Change (Rattus norvegicus [21]): 13% | Change (Rattus norvegicus [22]): 13% | Change (Rattus norvegicus [23]): 3% | Change (Rattus norvegicus [24]): -3% | Change (Rattus norvegicus [25]): 1%

Structure (SMILES): CCOC(=O)C(C)(C)Oc1ccc(Cl)cc1 [CLOFIBRATE]
Change (Rattus norvegicus [15]): -19% | Change (Rattus norvegicus [16]): 8% | Change (Rattus norvegicus [22]): -40% | Change (Rattus norvegicus [24]): -29% | Change (Rattus norvegicus [25]): 15%
